The values that follow come from ChEMBL document CHEMBL1145384, “Novel C-6 fluorinated acyclic side chain pyrimidine derivatives: synthesis, (1)H and (13)C NMR conformational studies, and antiviral and cytostatic evaluations” (J Med Chem, 2007).

The subject of data set [1] is Human betaherpesvirus 5. Nature of the data set: Antiviral activity against human cytomegalovirus AD169 in HEL cells assessed as reduction of plaque formation after 7 days. The class given is functional, organism-based. The conditions noted are these: Human betaherpesvirus 5, AD169, HEL, 168 h. An outline of the steps: (§1)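 Confluent HEL fibroblasts infected with HCMV (Davis or AD-169) at 100 PFU per well; after 2 h adsorption, residual virus removed and medium with serial compound concentrations added (duplicate wells). Incubated 7 days; EC50 taken as concentration reducing plaque formation by 50%.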

Data set [2] has as its system Human betaherpesvirus 5. The data set is described as follows: Antiviral activity against human cytomegalovirus Davis in HEL cells assessed as reduction of plaque formation after 7days. The following applies: Human betaherpesvirus 5, Davis, 168 h. The class given is functional, organism-based. In a few lines:
as §1

For data set [3], the system named is Human alphaherpesvirus 3. The data set is described as follows: Antiviral activity against thymidine kinase expressing Varicella-Zoster virus OKA assessed as reduction of plaque formation. Type of data set: functional, organism-based. The conditions noted are these: Human alphaherpesvirus 3, OKA.
Data set [4] relates to Human alphaherpesvirus 3. The data set is described as follows: Antiviral activity against thymidine kinase deficient Varicella-Zoster virus 07/1 assessed as reduction of plaque formation. Type of data set: functional, organism-based. The conditions noted are these: Human alphaherpesvirus 3, 07/1. An outline of the steps: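 Plaque reduction assay in HEL cells against TK+ (OKA) and TK- (07/1) VZV strains; virus input 100 PFU; EC50 as concentration giving 50% plaque reduction.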

The nature of data set [5]: Cytotoxicity against HEL cells assessed as cell morphology after 7 days. The class given is cell-based. The conditions noted are these: human. An outline of the steps: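 Uninfected confluent HEL cultures exposed to compounds; MCC recorded as lowest concentration producing a microscopically detectable alteration of normal cell morphology at day 7.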
Data set [6] in a line: Cytotoxicity against HEL cells assessed as cell growth after 7 days. The conditions noted are these: human. The class given is cell-based.
The subject of another data set is Human respirovirus 3. The data set is described as follows: Antiviral activity against parainfluenza 3 virus in Vero cells assessed as reduction of virus plaque formation after 7 days. Type of data set: functional, organism-based. The following applies: Human respirovirus 3, Vero, 168 h.
For data set [7], the system named is Mammalian orthoreovirus 1. Nature of the data set: Antiviral activity against reovirus1 virus in Vero cells assessed as reduction of virus plaque formation after 7 days. Type of data set: functional, organism-based. The conditions noted are these: Mammalian orthoreovirus 1, Vero, 168 h.
In the next data set the test system is Sindbis virus. The data set is described as follows: Antiviral activity against sindbis virus in Vero cells assessed as reduction of virus plaque formation after 7 days. Type of data set: functional, organism-based. The conditions noted are these: 168 h.
A further data set has as its system Punta Toro virus. The data set is described as follows: Antiviral activity against Punta Toro virus in Vero cells assessed as reduction of virus plaque formation after 7 days. Type of data set: functional, organism-based. The conditions noted are these: 168 h.
Another data set has as its system Coxsackievirus B4. The data set is described as follows: Antiviral activity against coxsackie B4 virus in HeLa cells assessed as reduction of virus plaque formation after 7 days. The class given is functional, organism-based. The conditions noted are these: Enterovirus B, 168 h.
A further data set deals with HEp-2. Nature of the data set: Growth inhibition of Hep2 cells after 72 hrs by MTT assay. Type of data set: functional, cell-based. The following applies: Homo sapiens, HEp-2, 72 h. An outline of the steps:
(§2)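 Tumor lines grown as monolayers in DMEM with 10% FBS, 2 mM L-glutamine and penicillin. Freshly diluted compounds added, solvent tested at matching concentrations; after 72 h growth measured by MTT. IC50 obtained by linear regression of concentrations bracketing 50% growth; mean of three separate experiments.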
(Tetrazolium dyes change colour on reduction, which living cells bring about.)

The next data set relates to HeLa. The data set is described as follows: Growth inhibition of HeLa cells after 72 hrs by MTT assay. The class given is functional, cell-based. The following applies: Homo sapiens. An outline of the steps: as §2
Another data set deals with MIA PaCa-2. The data set is described as follows: Growth inhibition of MiaPaCa2 cells after 72 hrs by MTT assay. The conditions noted are these: Homo sapiens, MIA PaCa-2, 72 h. The class given is functional, cell-based. An outline of the steps: as §2
The test system of another data set is SW-620. The data set is described as follows: Growth inhibition of SW620 cells after 72 hrs by MTT assay. Type of data set: functional, cell-based. The conditions noted are these: Homo sapiens, SW-620, 72 h. An outline of the steps: as §2
The subject of the next data set is MCF7. Nature of the data set: Growth inhibition of MCF7 cells after 72 hrs by MTT assay. The following applies: Homo sapiens, MCF7, 72 h. The class given is functional, cell-based. An outline of the steps:
as §2

A further data set deals with L1210. The data set is described as follows: Growth inhibition of mouse L1210 cells after 72 hrs by MTT assay. Type of data set: functional, cell-based. The following applies: L1210, 72 h.
Data set [8] is described as follows: Growth inhibition of human Molt4/C8 cells after 72 hrs by MTT assay. Type of data set: functional, cell-based. The conditions noted are these: MOLT-4, 72 h.
Another data set relates to CCRF-CEM. Nature of the data set: Growth inhibition of human CEM cells after 72 hrs by MTT assay. Type of data set: functional, cell-based.
In a further data set the test system is WI-38. The data set is described as follows: Growth inhibition of human WI38 fibroblasts at 0.1 uM after 72 hrs by MTT assay. The class given is functional, cell-based.

The source made the active and inactive calls. The calls are words filed in the database; no cut-off is given here.

The EC50 is the concentration giving half of the maximal effect. For orientation: CC50 means the concentration giving 50% cytotoxicity. For orientation: IC50 means the concentration that gives 50% inhibition. A lower IC50 goes with greater potency. Regarding `COc1nc(CBr)c(Br)c(OC)n1`, the EC50 is above 100 µM with Human betaherpesvirus 5 [1]; above 100 µM in the data set on Human betaherpesvirus 5 [2]; above 100 µM in the data set with Human alphaherpesvirus 3 [3]; above 100 µM with Human alphaherpesvirus 3 [4]; above 8 µM with Human respirovirus 3; above 8 µM in data set [7]. The values for the EC50 in the data set with Sindbis virus, with Punta Toro virus and with Coxsackievirus B4 were above 8 µM, above 8 µM and above 40 µM, respectively. In addition, in data set [5], the MCC at 168 h is above 100 µM. The CC50 at 168 h in [6] turned out to be 38.7 µM. The IC50 with HEp-2 amounted to 7 µM; in the data set with HeLa, 18 µM; in the data set on MIA PaCa-2, 2 µM; in the data set on SW-620, 1 µM; in the data set with MCF7 it was 8 µM; in the data set with L1210, 38 µM. Also, the concentration for half-maximal inhibition (IC50) in data set [8] turned out to be 97 µM; with CCRF-CEM it was 28 µM. Moreover, in the data set on WI-38, the result was inactive.
Consider `COc1cc(CC(C)(CF)OC(C)=O)nc(OC)n1` (centres undefined), for which the EC50 in the data set on Human betaherpesvirus 5 [1] was above 14.7 µM; with Human betaherpesvirus 5 [2], above 14.7 µM; in the data set with Human alphaherpesvirus 3 [3], 8.1 µM; in the data set on Human alphaherpesvirus 3 [4], 7.4 µM; in the data set on Human respirovirus 3, above 29 µM; in [7], above 29 µM. Moreover, the 50% effective concentration (EC50) with Sindbis virus was above 29 µM; in the data set with Punta Toro virus, above 29 µM; in the data set with Coxsackievirus B4 it was above 147 µM. Also, the MCC at 168 h in data set [5] stood at 73.5 µM. The CC50 at 168 h in data set [6] amounted to 50 µM. Further, the concentration for half-maximal inhibition (IC50) in the data set with HEp-2 came to 17.7 µM; with HeLa, 11.7 µM; with MIA PaCa-2, 39 µM; in the data set on SW-620, 30 µM; in the data set with MCF7 it was 18 µM; with L1210 it was 21.7 µM. Moreover, the IC50 in [8] was 47.8 µM; in the data set with CCRF-CEM, 20.6 µM.
